# Bioassay records as filed in PubChem BioAssay.
# Cardio protect – cardioprotection against H2O2-induced cell death, primary screen, uHTS, H9c2 cells, ATPLite luminescence; H9c2 cardiomyocytes, H2O2 injury protection, 2 h; protection from H2O2 cell death, % at 20 µM; 360,000 compounds, 0.63% hits;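 active means compounds giving at least 50% protection of heart cells from peroxide-induced death in the single-dose screen, raw or plate-pattern-corrected value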;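 further: 0% = DMSO wells with peroxide and 100% = DMSO wells without peroxide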
# UPR XBP1 act – activators of adaptive XBP1 UPR arm, primary screen, cell-based, CHO-XBP1 luciferase reporter, luminescence, uHTS; IRE1-XBP1 UPR activation; percent of tunicamycin response, DMSO as zero; activation, % at 20 µM; 330,000 compounds, 0.33% hits; AID 463104, 2010;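 active means versus positive control, 20 µM dose yields 30% or more activation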;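 further: 100% = tunicamycin at 10 µg/mL and 0% = DMSO only wells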
#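 Assay system: CHO-XBP1 luciferase reporter cells; Schedule: 6 h treatment, 37 °C; Detection: glow luminescence from Steady-Glo reagent; Benchmarks: high control tunicamycin 10 µg/mL final, low control DMSO vehicle only.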
# CHOP inh – inhibitors of CHOP promoter induction, primary screen, cell-based, unfolded protein response, luciferase reporter | 220,000 compounds, 3.8% hits | CHO-K1 CHOP-promoter luciferase, tunicamycin-induced, 15-18 h | inhibition, % at 10 µM;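 active means compounds that reduced the stress-induced luciferase reporter signal by more than about 70% of percent inhibition, limit read from the data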;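 further: 0% = tunicamycin plus vehicle and 100% = wells without tunicamycin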
# CHOP UPR activ – activators of apoptotic CHOP UPR arm, primary screen, cell-based, CHO-CHOP luciferase reporter, luminescence, uHTS | activation, % at 10 µM | 330,000 compounds, 0.34% hits | UPR activation; percent of tunicamycin response over DMSO baseline;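 active means at 10 µM dose, activation of 40% or more, normalized to positive control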;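 further: 100% = tunicamycin at 10 µg/mL and 0% = DMSO alone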
#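 Test system: CHO CHOP reporter cells. Input: 500 CHO-CHOP cells per well. Medium: F12 with 10% FBS. Technique: luciferase luminescence. Measure: percent activation relative to tunicamycin control. Dosing: 10 µM compound, 0.5% DMSO. Timing: 16-18 h cell attachment, then 6 h compound exposure, 37 °C.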
# iPSC survival up – enhancers of single-cell hiPSC survival, primary screen, ATPlite luminescence; survival enhancement, % at 20 µM; 360,000 compounds, 0.044% hits; 100% = ROCK inhibitor wells, 0% = DMSO; in the data active means survival enhancement above about 18%;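 further: cells exposed to compounds for 16 hours before the ATP read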
# Numbers without * were called inactive; nt = no result shown. This is one part of a sample in which hits are shown more often than they occur.
SMILES,Cardio protect,UPR XBP1 act,CHOP inh,CHOP UPR activ,iPSC survival up
NC(Cc1ccc(C(F)(F)F)cc1)c1csc(NC(=O)NCCc2ccccc2)n1 (stereo not given),-12.6,nt,nt,nt,-2.4
COC(=O)CCC1(C(N)=O)CCC(=O)c2ccccc21 (stereo not given),0.6,nt,nt,nt,1.1
CC(=O)Nc1ccc(Nc2cc(C)nc3c(-c4ccc(Cl)cc4)c(C)nn23)cc1,-7.7,2.9,84.3*,1.9,-2.3
CC(=O)Nc1ccc(S(=O)(=O)Nc2nc3ccccc3nc2Nc2ccc(N)cc2)cc1,-13.8,-0.3,15.7,-0.1,0.6
Cc1ccsc1/C=N/n1c(C2CCCCC2)n[nH]c1=S,-7.0,0.1,84.4*,-0.3,-0.5
Cc1snc2sc(C(=O)c3ccc(Br)cc3)c(N)c12,-19.2,24.4,92.5*,4.4,-0.7
CCOC(=O)C1CCCCN1C(=O)CCc1c(C)nc2cc(-c3ccccc3)nn2c1C (stereo not given),4.1,-5.1,72.9*,-3.7,-3.6
CCCn1cnc2c(c1=O)c1nc3ccccc3nc1n2CCC1=CCCCC1,nt,nt,84.3*,nt,nt
Cc1cc(C)c(S(=O)(=O)N2CCN(C(=O)c3cc(=O)[nH]c4ccccc34)CC2)c(C)c1,62.7*,0.2,nt,-1.1,-0.4
Nc1ccn(CCCN2CCN(C(=O)C3CC3)CC2)c(=O)n1,-2.4,nt,nt,nt,4.0
COc1cccc(C2CC(=O)Nc3cc4c(cc32)CCC4)c1 (stereo not given),-16.9,1.4,45.8,-1.0,-2.6
Cc1cccc(Nc2ncnc3ccc(Br)cc23)c1,-2.1,-1.4,50.1,-0.4,-1.8
CCN(CC)S(=O)(=O)c1ccc(N2CCOCC2)c(NS(=O)(=O)c2ccc(Cl)s2)c1,3.4,nt,nt,nt,-1.9
Cc1ccc(-c2csc(N3CCN(CCCn4c(-c5ccncc5)nc5ccccc54)CC3)n2)cc1,45.9,7.8,nt,2.4,-2.2
CCOC(=O)C1=C(C)NC(C)=C(C(=O)OCC)C1c1ccccc1/C=C/C(=O)OC(C)(C)C,nt,39.0*,nt,6.8,nt
Cc1nc(NC(=O)CCc2ccccc2)ccc1Br,1.8,1.7,79.9*,3.5,0.0
CSc1nc(N(C)C)c2ccccc2n1,-2.6,2.4,13.4,-1.3,0.8
O=C(CCS(=O)(=O)c1cccc2nonc12)N1CC(=O)N(CCc2ccccc2)C(=O)C1,-2.0,0.1,72.9*,1.7,-0.3
CC1=NN(c2ccccc2)C(=O)/C1=C\C=C\c1ccccc1,7.8,-1.0,-18.9,3.1,-0.2
NS(=O)(=O)c1ccc(NC(=S)N2CCN(Cc3ccc(Cl)c(Cl)c3)CC2)cc1,-13.9,-2.7,31.8,-1.3,-1.0
CCn1c2c(c3cc(Cl)ccc31)CCCC2=O,-12.3,2.9,75.5*,-2.1,-1.1
O=C(Nc1nc2ccccc2s1)C1CCN(S(=O)(=O)c2cc([N+](=O)[O-])ccc2Cl)CC1,12.1,4.8,82.6*,6.1,0.4
COc1ccccc1-c1c(C)nn2c(N3CCCCCC3)cc(C)nc12,-26.9,-0.6,89.9*,-3.0,0.5
COc1cccc(Oc2cn[nH]c2-c2ccc(OC)cc2O)c1,-5.2,2.2,83.7*,0.1,4.5
O=c1c2c3nc4ccccc4nc3n(/N=C/c3ccco3)c2ncn1CCC1=CCCCC1,0.2,0.6,nt,2.5,-0.9
SMILES,Cardio protect,UPR XBP1 act,CHOP inh,CHOP UPR activ,iPSC survival up
O=C(COc1cccc(Br)c1)N/N=C/C(=O)c1ccccc1,8.0,-0.5,79.7*,-0.4,1.1
CN(C(=O)c1cccc(NC(=O)Cc2cccc(NC(=O)C3CCCN(C(=O)C4CCCCC4)C3)c2)c1)C1CCC1 (stereo not given),-3.3,nt,nt,nt,-1.8
O=C(COC(=O)c1ccccc1O)NCCc1c[nH]c2ccccc12,-1.7,0.4,nt,-1.8,0.2
O=C(/C(N=Nc1cccc([N+](=O)[O-])c1)=C(/O)c1ccc(Br)cc1)C(F)(F)F,-13.7,10.2,70.1*,18.9,0.0
CC(=Nc1cccc(C)c1)c1sc2ccccc2c1O,-14.7,0.7,77.4*,2.5,-3.0
CC(C)CC1NC(=O)c2cccnc2-n2c1nc1cc(F)ccc1c2=O (stereo not given),5.6,nt,nt,nt,2.7
CC1CCc2nc(N)c(C#N)c(-c3cccn3C)c2C1 (stereo not given),-8.2,2.3,71.2*,3.0,1.3
N#Cc1c(-c2ccc(Cl)cc2)ccn2nc(CCC(=O)O)nc12,5.2,-1.9,-4.7,-0.8,-0.8
CC1(C)NC(=O)N(CCCOc2ccc(Br)cc2Cl)C1=O,2.3,5.6,31.1,2.3,1.2
Cc1ccc([C@H]2C[C@H](O)[C@@H](n3cc(COC(=O)c4ccccc4)nn3)CN2C(=O)c2cccs2)cc1,-6.6,nt,nt,nt,-2.6
O=C(Nc1nnc(C2CC2)s1)c1cc(-c2ccccc2)nn1-c1ccccc1,51.6*,4.3,18.6,-0.6,-1.6
O=C(Nc1c(Cl)cc2c(c1Cl)Cc1cc([N+](=O)[O-])ccc1-2)C(Cl)Cl,-7.1,nt,nt,nt,0.6
CCn1c2ccccc2c2cc(NC(=O)c3ccc(=O)oc3)ccc21,-1.4,19.2,26.6,3.9,0.0
O=[N+]([O-])c1ccccc1S(=O)(=O)NC1CCCCCCC1,-3.6,-4.2,nt,3.8,-0.3
CC12CCC3C(CCC4CC(O)CCC43C)C1CC(O)C2 (stereo not given),49.8*,nt,nt,nt,-0.9
O=C(Nc1nc2ccccc2s1)c1cnccn1,-9.5,-5.2,43.1,-0.9,-1.6
Cc1cscc1-c1ccc(C(=O)Nc2c(C)cccc2C)o1,-11.4,nt,nt,nt,-0.6
Nc1ncc(-c2ccccc2)n1CC1CCCO1 (stereo not given),61.6*,2.6,59.2,2.8,1.6
CN(Cc1ccc(Cl)cc1)C(C(=O)NC1CCCCC1)c1ccnc2ccccc12 (stereo not given),2.8,nt,nt,nt,0.5
C/C(=N\NC(=O)CNc1cccc(Cl)c1C)c1cccs1,2.0,-1.4,92.4*,0.8,-0.1
CC1=C(C(=O)N(C(C)C)C(C)C)CC(CC(=O)NCCN2CCOCC2)C(=O)N1CCC1=CCCCC1 (stereo not given),2.6,nt,nt,nt,0.1
CC(C)(C)C(=O)Nc1cccc(-c2nnc(-c3cccc(NC(=O)C(C)(C)C)c3)o2)c1,64.1*,0.2,32.0,1.2,-0.8
S=C(NCCSCc1ccccc1Cl)Nc1ccccc1,-2.4,-4.5,71.4*,-0.3,-2.2
COc1cc(NCCCn2cnc3c(OCc4ccccc4)ncnc32)cc(OC)c1OC,7.7,nt,nt,nt,0.9
O=C(O/N=C1\C(=O)N(c2ccccc2)c2ccccc21)C1CC1,5.9,-0.5,72.8*,0.4,0.1
